Measured values published in PMC6589821 (Bioorganic & medicinal chemistry, 2019).
“Also recorded” adds a separate entry of the source.

Columns and labels:
HIV-1 FSS RNA [1] = assay: SPR binding to immobilised HIV-1 FSS RNA; conditions: for ka / kd: SPR, 1:1 Langmuir fit, average of four curves
HEK293FT cells = assay: WST-1 cytotoxicity assay; type: cell-based; conditions: 24 hours
pseudotyped HIV = conditions: earlier work; cited from earlier work
p160 Gag-Pol = conditions: earlier work; cited from earlier work
[2] = test system: hairpin derived from BDNF; assay: Competition dialysis, BDNF mRNA hairpin; type: binding, human; conditions: 2.0 μM compound, 2.5 μM RNA, 36 hours
Procedure, shortened: (§1)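 RNA hairpins refolded at 2.5 μM in PBS with 1 mM EDTA (3 min 25 °C, 3 min 90 °C, 5 min 27 °C). Duplicate dialysis tubes (MWCO 3500) of RNA, plus an RNA-free control, dialysed 36 h against 2.0 μM test compound in PBS. Bound compound released with 1% Triton X-100 (final). Total compound per tube quantified by HPLC against a calibration curve.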

IRF5 RNA = assay: Competition dialysis, IRF5 mRNA hairpin; type: binding, human; conditions: 2.0 μM compound, 2.5 μM RNA, 36 hours
Procedure, shortened: as §1

HIV-1 FSS RNA [3] = assay: Competition dialysis, HIV-1 FSS hairpin; type: binding; conditions: 2.0 μM compound, 2.5 μM RNA, 36 hours, 8 competing human hairpins
Procedure, shortened: as §1

HIV-1 FSS RNA [4] = assay: Competitive SPR assay with excess yeast tRNA in solution; type: binding
Procedure, shortened: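 Streptavidin was coupled by EDC/NHS onto a CM5 chip, then ethanolamine-blocked; about 2000 RU of biotinylated HIV-1 FSS RNA (refolded 3 min at 75 °C in HBS, pH 7.4) was captured on one flow cell. Analyte was injected with or without excess bulk yeast tRNA at 80 μL/min for 1 min in HBS. At least two injections per condition.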

HIV IIIB = conditions: earlier work; cited from earlier work
HIV-1 AD.MDR01 = conditions: patient-derived strain; cited from earlier work

ka (HIV-1 FSS RNA [1]) [M⁻¹ s⁻¹] | kd (HIV-1 FSS RNA [1]) [s⁻¹] | SMILES | also measured
14900 | 0.0068 | CCc1nc2ccccc2cc1C(=O)N(C)[C@@H](CCn1cc(C[C@@H](C(=O)N2C[C@H](O)C[C@H]2C(=O)N(C)[C@@H](Cc2ccccc2)C(=O)NCCCN)N(C)C(=O)c2cc3ccccc3nc2CC)nn1)C(=O)N1C[C@H](O)C[C@H]1C(=O)N(C)[C@@H](Cc1ccccc1)C(=O)NCCCN [Compound 5] | 
64900 | 0.0237 | CCc1nc2ccccc2cc1C(=O)N(C)[C@@H](CCn1cc(C[C@@H](C(=O)N2CCC[C@H]2C(=O)N(C)[C@@H](Cc2ccccc2)C(=O)NCCCN)N(C)C(=O)c2cc3ccccc3nc2CC)nn1)C(=O)N1CCC[C@H]1C(=O)N(C)[C@@H](Cc1ccccc1)C(=O)NCCCN [Compound 4] | effect on cellular metabolism (WST-1) (HEK293FT cells): significant effects below a concentration of 40 micromolar
1690 | 0.0207 | CCc1nc2ccccc2cc1C(=O)N(C)[C@@H](CCn1cc(C[C@@H](C(=O)N2CCC[C@H]2C(=O)N(C)[C@@H](Cc2ccccc2)C(N)=O)N(C)C(=O)c2cc3ccccc3nc2CC)nn1)C(=O)N1CCC[C@H]1C(=O)N(C)[C@@H](Cc1ccccc1)C(N)=O [Compound 8] | 
 |  | CCc1nc2cc3ccccc3cc2cc1C(=O)N[C@@H](C/C=C\C[C@H](NC(=O)c1cc2cc3ccccc3cc2nc1CC)C(=O)N1CCC[C@H]1C(=O)N[C@@H](Cc1ccccc1)C(=O)NCCCN)C(=O)N1CCC[C@H]1C(=O)N[C@@H](Cc1ccccc1)C(=O)NCCCN [Compound 2] | effect on pseudotyped HIV (pseudotyped HIV): inhibited both production and infectivity; p160 Gag-Pol level in virus (Western blot) (p160 Gag-Pol): concentration-dependent increases in p160 Gag-Pol
67400 | 0.00542 | CN(C(=O)c1cnc2ccccc2c1)[C@@H](CCn1cc(C[C@@H](C(=O)N2C[C@H](O)C[C@H]2C(=O)N(C)[C@@H](Cc2ccccc2)C(=O)NCCCN)N(C)C(=O)c2cnc3ccccc3c2)nn1)C(=O)N1C[C@H](O)C[C@H]1C(=O)N(C)[C@@H](Cc1ccccc1)C(=O)NCCCN [Compound 7] | 
56600 | 0.00226 | CN(C(=O)c1cnc2ccccc2c1)[C@@H](CCn1cc(C[C@@H](C(=O)N2CCC[C@H]2C(=O)N(C)[C@@H](Cc2ccccc2)C(=O)NCCCN)N(C)C(=O)c2cnc3ccccc3c2)nn1)C(=O)N1CCC[C@H]1C(=O)N(C)[C@@H](Cc1ccccc1)C(=O)NCCCN [Compound 6] | binding in competition dialysis [2]: appreciably bound; binding in competition dialysis (IRF5 RNA): appreciably bound; binding among hairpins in competition dialysis (HIV-1 FSS RNA [3]): preferentially binds to HIV-1 FSS; change of binding constant with versus without excess tRNA (HIV-1 FSS RNA [4]; SPR traces with and without excess tRNA): within statistical error; also recorded: little impact on binding; fold lower affinity for the FSS than compound 3 (HIV-1 FSS RNA [1]; KD ratio versus 3): 4 fold
 |  | NC[C@@H]1O[C@H](O[C@H]2[C@@H](O)[C@H](O[C@@H]3[C@@H](O)[C@H](N)C[C@H](N)[C@H]3O[C@H]3O[C@H](CN)[C@@H](O)[C@H](O)[C@H]3N)O[C@@H]2CO)[C@H](N)[C@@H](O)[C@@H]1O [Neomycin, neomycin, reference compound] | SPR signal for HIV-1 FSS binding with tRNA (HIV-1 FSS RNA [4]; 30 μM tRNA, 3-fold excess relative to neomycin): completely ablated

SMILES | ka (HIV-1 FSS RNA [1]) [M⁻¹ s⁻¹] | kd (HIV-1 FSS RNA [1]) [s⁻¹] | also measured
CN(C(=O)c1cnc2ccccc2c1)[C@@H](CCn1cc(C[C@@H](C(=O)N2C[C@H](O)C[C@H]2C(=O)N(C)[C@@H](Cc2ccccc2)C(N)=O)N(C)C(=O)c2cnc3ccccc3c2)nn1)C(=O)N1C[C@H](O)C[C@H]1C(=O)N(C)[C@@H](Cc1ccccc1)C(N)=O [Compound 10] | 4090 | 0.00541 | fold difference in KD between 10 and 6 (HIV-1 FSS RNA [1]; KD ratio 10 versus 6): 23 fold
CCc1nc2cc3ccccc3cc2cc1C(=O)N(C)[C@@H](CCn1cc(C[C@@H](C(=O)N2CCC[C@H]2C(=O)N(C)[C@@H](Cc2ccccc2)C(=O)NCCCN)N(C)C(=O)c2cc3cc4ccccc4cc3nc2CC)nn1)C(=O)N1CCC[C@H]1C(=O)N(C)[C@@H](Cc1ccccc1)C(=O)NCCCN [Compound 3] | 190000 | 0.003 | effect on pseudotyped HIV (pseudotyped HIV): inhibited both production and infectivity; p160 Gag-Pol level in virus (Western blot) (p160 Gag-Pol): concentration-dependent increases in p160 Gag-Pol; inhibition of laboratory strain HIV-1 IIIB (HIV IIIB): inhibited; inhibition of multidrug resistant strain (HIV-1 AD.MDR01): inhibited
